Screening data deposited in PubChem BioAssay by several laboratories.
This excerpt belongs to a sample that is enriched for hits.
Mdm2 ligase inh – Mdm2 E3 ligase (human) inhibition; signal enhancement, % at 5 µM; AID 1230; Q00987; cell-based MDM2 ubiquitination luciferase reporter, 2 h; 0 = plate control, 100 = twice control, blank-subtracted; actives 0.11% (n = 210,000);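 active means signal enhancement of 30% or more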;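 further: luminescence tracks abundance of the self-degrading MDM2-luciferase fusion protein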
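system = mammalian cells stably expressing self-ubiquitinating, self-degrading MDM2 E3–luciferase fusion | quantity = 2000 cells per well seeded | incubation = 4 h cell settling then 2 h compound exposure, 37 °C | signal = SteadyLite luminescence, 15 min reagent step | benchmarks = plate control and blank wells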
p-CIP stab down – compounds decreasing mouse p/CIP protein stability. F442A p/CIP-EGFP cells, EGFP fluorescence, 16 h. decrease of EGFP signal, % at 10 µM. actives 0.01% (n = 290,000). AID 1984;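 active means EGFP signal decrease of at least 30% at 10 µM or well 3 SD below plate mean, unless failing retest; inactive means the rest, including hits failing retest or dose response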
Hep lipid drop – modulators of hepatic lipid droplet formation. AML12 mouse hepatocytes, oleate lipid droplets, BODIPY imaging. inhibition, % at 6.5 µM. AID 1656. actives 0.4% (n = 240,000);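 active means lipid droplet intensity inhibited by at least 50%, with more than 500 cells counted; inconclusive means wells with under 300 cells, treated as cytotoxic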
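Material: mouse AML12 hepatocyte cell line, fixed after treatment; Timing: compound with oleate, overnight; Technique: high-content imaging of BODIPY-stained droplets and DAPI nuclei; Probe or stimulus: oleate, 100 µM final; Dosing: compound at 6.5 µM only.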
A number is an active result; . = inactive; ? = inconclusive; / = no result shown.

SMILES	Mdm2 ligase inh	p-CIP stab down	Hep lipid drop
COC(=O)C1=C(C(=O)OC)SC(=C2C(=S)C(C)(C)N(C(=O)C3CC3)c3ccccc32)S1	/	.	.
CCOc1ccc(S(=O)(=O)N(C)c2ccc(OCC(=O)NCCc3ccc(OC)cc3)cc2)cc1	/	.	.
COc1ccc(-c2nc(CS(=O)CC(=O)NCCc3ccc(OC)c(OC)c3)c(C)o2)cc1 (centres undefined)	/	.	.
Cc1nc(CSc2nsc(/C=C/N(C)C)c2C#N)cs1	31.1	.	.
COc1ccc(CCNC(=O)CCCn2c(=O)c3cccn3c3cccnc32)c(OC)c1OC	/	.	.
CCC(=O)NC(c1ccc(OC)cc1)c1c(O)ccc2ccccc12 (centres undefined)	.	33.7	.
CN(C)c1ccc(C(=O)N/N=C/c2ccccn2)cc1	/	.	.
COc1cc(/C=C2/C(=N)N3OC(C)=CC3=NC2=O)ccc1OC(=O)c1ccco1	32.4	.	.
CCN1CCN(C(=O)CCc2nc3ccccc3c(=O)[nH]2)CC1	36.8	.	/
Cc1ccc(C(=O)NN2C(=O)/C(=C/c3cccn3C)SC2=S)cc1	30.4	.	.
CCOc1ccccc1NC(=O)CSc1nc2ccccc2nc1N1CCCC1	/	.	.
CCCNC(=O)c1ccc(CN2CCOCC2)cc1	.	.	.
c1ccc(COc2cccc(CN3CCCCC3)c2)cc1	/	.	/
COc1cccc(-c2[nH]nc3c2C(c2ccsc2)C(C#N)=C(N)O3)c1 (centres undefined)	31.5	.	/
COc1ccc(C(=O)Nc2ccc(Cl)cc2C(=O)NCc2ccco2)cc1	.	.	.
Nc1cccc2c1C(=O)N(C(=O)/C=C/c1cccc(F)c1)C2=O	.	.	.
O=[N+]([O-])C1=CC=C2C(=NC3(CCCCC3)N2O)C1=NCCc1ccccc1	30.7	.	.
N#CC1=C(N)OC2=C(CCc3ccccc32)C1c1ccccc1 (centres undefined)	.	.	100.8
Cc1cc(S(=O)(=O)N2CCCOC2CNC(=O)C(=O)NCc2ccco2)ccc1F (centres undefined)	.	.	.
CC(=O)/C=C/n1c(=S)oc2ccccc21	51.3	.	.
COc1ccc(CNS(=O)(=O)c2ccc3c(c2)NC(=O)CS3)cc1	/	.	.
COc1cccc(C(C(=O)NC(C)(C)C)N(CCC(C)C)C(=O)CCC(=O)Nc2cc(C)on2)c1OC (centres undefined)	.	.	.
O=C1/C(=C/c2cccnc2)CC/C1=C\c1cccnc1	.	.	.
CCN1CCN(C(=O)c2ccc3c(c2)N(Cc2ccccc2)C(=O)c2ccccc2S3=O)CC1 (centres undefined)	/	.	.
CC(C)OC(=O)CSc1nnc(-c2cnccn2)n1Cc1ccco1	.	.	.
SMILES	Mdm2 ligase inh	p-CIP stab down	Hep lipid drop
Cc1ccc(NC2=C(NCCO)C(=O)c3ccccc3C2=O)cc1	.	.	59.1
Cc1ccc2c(c1)C=CC(C)(C)S2=O (centres undefined)	118.3	.	.
O=C(Nc1nnc(-c2cccs2)s1)C1CC1	.	.	.
COc1ccc(N2C(=O)c3ccccc3NC2(C)C)cc1	.	.	.
C=CCn1c(SCC(=O)N2CCOCC2)nc2ccccc2c1=O	/	.	.
Cc1ccc(-c2nn(C)c(=O)c3ccccc23)cc1CN1CCCCC1	.	.	.
O=C(CN1CCN(c2ncccn2)CC1)NCc1ccccc1	103.2	.	.
COc1ccc(NC(=O)C(OC(=O)c2cnccn2)c2ccccc2)cc1Cl (centres undefined)	/	.	.
O=c1c2ccccc2nc2oc3ccccc3n12	/	.	.
C=CCSc1nc2ccccc2n1C(=O)/C=C/c1cc(OC)c(OC)c(OC)c1	53.6	.	/
COc1ccc(C(C)=O)cc1CSc1nnc(Nc2ccccc2C)s1	.	.	.
CCOC(=O)c1c(C)[nH]c(C(=O)N/N=C/c2cccc(OC)c2)c1C	.	.	.
COC(=O)c1c(NC(=O)C(C)(C)C)csc1C	.	.	.
O=C(CN1CCCC1)NCc1ccccc1	/	.	.
O=C1/C(=C/c2cccnc2)CCC/C1=C\c1cccnc1	36.0	.	.
CCOC(=O)C(NC(C)=O)(OCc1ccccc1)C(F)(F)F (centres undefined)	.	.	.
Cc1cccc(C(C(N)=O)c2ncc(C(F)(F)F)cc2Cl)c1 (centres undefined)	.	.	.
Cc1ccc(OCC(=O)Nc2ccc3c(c2)C(=O)NC3=O)cc1	/	.	.
COc1cc2ncnc(Nc3cccc(Cl)c3)c2cc1OC	/	.	65.0
O=C1NC(CCc2ccccc2)C(=O)N1CCOc1cccc(Br)c1 (centres undefined)	.	.	.
Cc1ccc2nc(Cl)c(/C=N/NC(=O)[C@H]3C[C@@H]3c3ccccc3)cc2c1	.	.	105.3
CCOc1ccc(OCc2cccc(C(=O)N/N=C/c3cccnc3)c2)cc1	.	.	.
O=C1Cc2cc(CCN3CCN(c4nsc5ccccc45)CC3)c(Cl)cc2N1	/	.	.
Cc1ccc(/C=C2\CCC3=C2OC(N)=C(C#N)C3c2ccc(C)cc2)cc1 (centres undefined)	.	.	/
CC(C)CC(=O)/C=C/n1c(=S)oc2ccccc21	58.3	.	.
SMILES	Mdm2 ligase inh	p-CIP stab down	Hep lipid drop
COc1ccc(C(C(=O)NC(C)(C)C)N(C(=O)CCC(=O)Nc2cc(C)on2)c2cccc(C)c2C)cc1 (centres undefined)	/	.	.
O=C(O)c1cc2cc(Oc3ccccc3)ccc2[nH]1	/	.	.
O=c1cc(-c2ccccc2)nc(SCCOc2ccccc2Cl)[nH]1	.	.	.
COc1ccc(CCNC(=O)COC(=O)c2cnc(C)cn2)cc1OC	30.7	.	/
COc1cc(/C=N/O)ccc1Oc1cnccn1	/	.	/
CCN(CC)CCNC(CC(=O)Nc1ccc(Cl)cc1Cl)C(=O)O (centres undefined)	.	.	62.6
N#Cc1c(N)nc2c(c1-c1cccc(O)c1)CCCCCC2	146.7	.	/
CCOCCCNC(=O)c1c[nH]c2c(CC)cccc2c1=O	.	.	.
CCOc1ccc(CCNC(=O)c2cnc(C)cn2)cc1OCC	/	.	.
CCOC(=O)COc1ccc(S(=O)(=O)NC2CC2)cc1	/	.	.
C=CCSc1nc2ccccc2n1C(=O)/C=C/c1ccc(OC)c(OC)c1	.	.	/
CS(=O)(=O)N(CC(=O)N1CCN(Cc2ccccc2)CC1)c1cccc(Cl)c1	/	.	/
CCN(CC)C(=O)C1CCCN(C(=O)Nc2ccccc2)C1 (centres undefined)	.	.	.
Cc1cccc(CN2C(=O)N/C(=C/c3ccc(C)s3)C2=O)c1	.	.	.
CCOc1ccc(S(=O)(=O)N2CCC(C(=O)NCc3ccccn3)CC2)cc1	/	.	.
CCn1c(=O)n(CC)c2cc(S(N)(=O)=O)ccc21	.	.	/
O=c1c2ccccc2nc(SCCN2CCCCC2)n1CCc1ccccc1	.	.	.
COc1ccc(C2C(C(=O)N3CCCCC3)CCC(=O)N2c2cc(OC)c(OC)c(OC)c2)cc1 (centres undefined)	38.1	.	.
Nc1cccc2c1C(=O)N(C(=O)/C=C/c1cccc(Br)c1)C2=O	35.3	.	.
O=C(c1cnn2c(C(F)(F)F)cc(-c3ccccc3)nc12)N1CCCc2ccccc21	.	.	.
CC(C)(C)c1ccc(C2CC2C(=O)N/N=C\c2cc3ccccc3nc2Cl)cc1 (centres undefined)	.	.	/
